Data taken from ChEMBL document CHEMBL2021854, “2-Aminopyrimidine based 4-aminoquinoline anti-plasmodial agents. Synthesis, biological activity, structure-activity relationship and mode of action studies” (Eur J Med Chem, 2012).

Key:
[1] = Inhibition of beta-hematin formation assessed as Ferriprotoporphyrin IX biomineralisation after 24 hrs; type: functional
Summary of the method: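 Hemin (0.5 mg/ml in DMSO) was mixed with 0.5 M sodium acetate pH 4.4 and compound, then incubated for 24 h at 37 °C. The pellet was washed with DMSO to remove unreacted hemin and dissolved in 0.1 N NaOH, with A405 read. Percent inhibition was taken versus solvent control, and IC50 by curve fitting.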

[2] = system: Vesicular stomatitis virus; experiment: Antiviral activity against Vesicular stomatitis virus infected in HeLa cells assessed as inhibition of virus-induced cytopathogenicity after 4 days; type: functional, organism-based; conditions: 96 h
Summary of the method: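 Confluent HEL or HeLa monolayers infected with 100 CCID50 of virus in the presence of varying compound concentrations.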

[3] = Cytotoxicity against MDCK cells assessed as cell viability by colorimetric formazan-based MTS assay; design: species or system Canis lupus familiaris; conditions: dog, MDCK cells
Summary of the method: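 Cytotoxicity on MDCK cells; 50% cytotoxic concentration from cell viability measured by colorimetric formazan-based MTS assay.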

[4] = Cytotoxicity against MDCK cells assessed as minimum compound concentration required to causes microscopically detectable alteration of normal cell morphology; type: cell-based, Canis lupus familiaris; conditions: dog
Summary of the method: (§1)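 Confluent, non-proliferating cell cultures were exposed to the compounds. The endpoint was the minimum concentration producing a microscopically detectable alteration of normal cell morphology.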

Influenza A virus [5] = experiment: Antiviral activity against Influenza A virus H1N1 infected in MDCK cells assessed as inhibition of virus-induced cytopathogenicity after 4 days by colorimetric formazan-based MTS assay; type: functional, organism-based; conditions: 96 h
Influenza A virus [6] = experiment: Antiviral activity against Influenza A virus H3N2 infected in MDCK cells assessed as inhibition of virus-induced cytopathogenicity after 4 days by colorimetric formazan-based MTS assay; type: functional, organism-based; conditions: 96 h
[7] = system: Respiratory syncytial virus; experiment: Antiviral activity against Respiratory syncytial virus infected in human HeLa cells assessed as inhibition of virus-induced cytopathogenicity after 4 days; type: functional, organism-based; conditions: 96 h
Summary of the method: (§2)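 Confluent HEL, Vero or HeLa monolayers were inoculated with 100 CCID50 of virus in the presence of varying concentrations of compound. Cytopathicity was scored when it reached completion in untreated, virus-infected control cultures.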

Coxsackievirus B4 = experiment: Antiviral activity against Coxsackie virus B4 infected in human HeLa cells assessed as inhibition of virus-induced cytopathogenicity after 4 days; type: functional, organism-based; conditions: Enterovirus B, 96 h; summary of the method: as §2
Human respirovirus 3 = experiment: Antiviral activity against Parainfluenza-3 virus infected in african green monkey Vero cells assessed as inhibition of virus-induced cytopathogenicity after 4 days; type: functional, organism-based; conditions: Human respirovirus 3, Vero, 96 h; summary of the method: as §2
[8] = Cytotoxicity against human HeLa cells assessed as minimum compound concentration required to causes microscopically detectable alteration of normal cell morphology; type: cell-based; summary of the method: as §1
Influenza B virus = experiment: Antiviral activity against Influenza B virus infected in MDCK cells assessed as reduction visual scoring of virus-induced cytopathogenicity after 4 days; type: functional, organism-based; conditions: 96 h
Summary of the method: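 MDCK monolayers infected with 100 CCID50 of influenza A (H1N1 or H3N2) or influenza B, with varying compound concentrations. Cytopathicity read when untreated infected controls reached complete CPE.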

Sindbis virus = experiment: Antiviral activity against Sindbis virus infected in african green monkey Vero cells assessed as inhibition of virus-induced cytopathogenicity after 4 days; type: functional, organism-based; conditions: 96 h; summary of the method: as §2
[9] = Cytotoxicity against african green monkey Vero cells assessed as minimum compound concentration required to causes microscopically detectable alteration of normal cell morphology; type: cell-based; conditions: chlorocebus sabaeus; summary of the method: as §1

Row | SMILES | IC50 [1] [µM] | EC50 [2] [µM] | CC50 [3] [µM] | MCC [4] [µM] | EC50 (Influenza A virus [5]) [µM] | EC50 (Influenza A virus [6]) [µM] | EC50 [7] [µM] | EC50 (Coxsackievirus B4) [µM] | EC50 (Human respirovirus 3) [µM] | MCC [8] [µM] | EC50 (Influenza B virus) [µM] | EC50 (Sindbis virus) [µM] | MCC [9] [µM]
1 | CCN(CC)CCCC(C)Nc1ccnc2cc(Cl)ccc12 (stereo not drawn) [CHLOROQUINE] | 18 |  |  |  |  |  |  |  |  |  |  |  | 
2 | NC(=O)c1ncn([C@@H]2O[C@H](CO)[C@@H](O)[C@H]2O)n1 [RIBAVIRIN] |  | > 250 | > 100 | > 100 | 6.7 | 5.6 | > 250 | > 250 | 29 | > 250 | 7 | > 250 | > 250
